Data as given in ChEMBL document CHEMBL1629656, “Oritavancin kills stationary-phase and biofilm Staphylococcus aureus cells in vitro” (Antimicrob Agents Chemother, 2009).
Values after ≈ are worked out from the molar mass of the structure shown. Active and inactive are the calls of the source. The rule behind the calls is not given here.

Columns and labels:
Staphylococcus aureus [1] = test: Antimicrobial activity against exponential-phase methicillin-sensitive Staphylococcus aureus ATCC 29213 grown on nutrient-depleted CAMHB medium assessed as membrane permeability after 30 mins by propidium iodide staining-based fluorescence spectrophotometry; type: functional, organism-based
Staphylococcus aureus [2] = test: Bactericidal activity against stationary-phase methicillin-resistant Staphylococcus aureus ATCC 33591 grown on nutrient-depleted CAMHB medium after 24 hrs by time kill analysis; type: functional, organism-based
How it was run: (§1)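 Overnight stationary-phase cultures inoculated at ~10^7 CFU/ml into strain-matched spent CAMHB (pH 7.0, filter-sterilized). Oritavancin was kept at 0.002% polysorbate 80; daptomycin wells had 50 μg/ml CaCl2. Incubation at 37°C, 225 rpm. Samples were charcoal-quenched (25 mg/ml) before plating; points are means of duplicates. Bactericidal means ≥3-log drop at 24 h versus inoculum. ≥3 repeats.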

Staphylococcus aureus [3] = test: Bactericidal activity against exponential-phase methicillin-sensitive Staphylococcus aureus ATCC 29213 assessed as log reduction in bacterial count at 4 ug/ml within 2 hrs by time kill analysis; type: functional
Staphylococcus aureus [4] = test: Antimicrobial activity against 4.6 X 10^6 CFU/peg methicillin-susceptible Staphylococcus aureus ATCC 29213 planktonic cells by broth microdilution method
Staphylococcus aureus [5] = test: Bactericidal activity against stationary-phase vancomycin-resistant Staphylococcus aureus isolate VRS5 after 24 hrs by time kill analysis; type: functional, organism-based; how it was run: as §1
Staphylococcus aureus [6] = test: Antimicrobial activity against methicillin-sensitive Staphylococcus aureus ATCC 29213 assessed as inhibition of bacterial biofilm formation after 1 hr by serial dilution method; type: functional
Staphylococcus aureus [7] = test: Antimicrobial activity against 4.6 X 10^6 CFU/peg methicillin-susceptible Staphylococcus aureus ATCC 29213 assessed as inhibition of biofilm formation after 24 hrs by serial dilution method
Staphylococcus aureus [8] = test: Antimicrobial activity against stationary-phase methicillin-sensitive Staphylococcus aureus ATCC 29213 grown on nutrient-depleted CAMHB medium assessed as membrane permeability after 30 mins by propidium iodide staining-based fluorescence spectrophotometry; type: functional, organism-based
Staphylococcus aureus [9] = test: Bactericidal activity against stationary-phase methicillin-sensitive Staphylococcus aureus ATCC 29213 assessed as log reduction in bacterial count at 16 ug/ml within 2 hrs by time kill analysis; type: functional
How it was run: (§2)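 Short (2-h) time-kill of ATCC 29213 at OD600 0.005 (~10^6 CFU/ml) in 10 mM HEPES-Cl pH 7.5 with 50 μg/ml CaCl2. Exponential cells had 5 mM glucose and stationary cells none. Oritavancin was tested without polysorbate 80; viable counts were taken by serial dilution plating. Three repeats; one shown.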

Staphylococcus aureus [10] = test: Antimicrobial activity against vancomycin-resistant Staphylococcus aureus isolate VRS5 planktonic cells by broth microdilution method; type: functional
How it was run: (§3)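 Planktonic MIC read in the MBEC system against cells shed from 24-h peg biofilms (grown in tryptic soy broth, 37°C, 150 rpm), after 24-h exposure to serially diluted drug in CAMHB without polysorbate 80. Ranges come from ≥3 independent experiments.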

Staphylococcus aureus [11] = test: Antimicrobial activity against stationary-phase methicillin-sensitive Staphylococcus aureus ATCC 29213 grown on nutrient-depleted CAMHB medium assessed as membrane depolarization after 30 mins using DiSC3(5) dye based fluorescence spectrophotometry; type: functional, organism-based
Homo sapiens = test: fCmin in human at 200 […]; type: ADME, organism-based; conditions: in vivo
Staphylococcus aureus [12] = test: Bactericidal activity against exponential-phase methicillin-sensitive Staphylococcus aureus ATCC 29213 assessed as log reduction in bacterial count at 16 ug/ml within 15 mins by time kill analysis; type: functional; how it was run: as §2
Staphylococcus aureus [13] = test: Bactericidal activity against methicillin-sensitive Staphylococcus aureus assessed as log reduction in bacterial load within 15 to 120 mins; type: functional
Staphylococcus aureus [14] = test: Antimicrobial activity against methicillin-resistant Staphylococcus aureus ATCC 33591 assessed as inhibition of biofilm formation after 24 hrs by serial dilution method; type: functional
How it was run: (§4)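 24-h biofilms grown on MBEC peg lids from 10^7 CFU/ml inocula in tryptic soy broth at 37°C, 150 rpm. After a saline wash, pegs were exposed for 24 h to serially diluted drug in CAMHB with no polysorbate 80. Pegs were washed, sonicated 5 min into CAMHB recovery plates and incubated 24 h; MBEC is the lowest sterilizing concentration. Ranges come from ≥3 independent experiments.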

Staphylococcus aureus [15] = test: Bactericidal activity against exponential-phase methicillin-sensitive Staphylococcus aureus ATCC 29213 grown on nutrient-depleted CAMHB medium at 4 ug/ml after 24 hrs by time kill analysis; type: functional, organism-based
Staphylococcus aureus [16] = test: Antimicrobial activity against methicillin-resistant Staphylococcus aureus ATCC 33591 planktonic cells by broth microdilution method; type: functional; how it was run: as §3
Staphylococcus aureus [17] = test: Antimicrobial activity against exponential-phase methicillin-sensitive Staphylococcus aureus ATCC 29213 grown on nutrient-depleted CAMHB medium assessed as membrane depolarization after 30 mins using DiSC3(5) dye based fluorescence spectrophotometry; type: functional, organism-based
Staphylococcus aureus [18] = test: Bactericidal activity against stationary-phase methicillin-sensitive Staphylococcus aureus ATCC 29213 assessed as log reduction in bacterial count at 4 ug/ml within 2 hrs by time kill analysis; type: functional
Staphylococcus aureus [19] = test: Bactericidal activity against exponential-phase methicillin-sensitive Staphylococcus aureus ATCC 29213 grown on nutrient-depleted CAMHB medium at 0.5 ug/ml after 24 hrs by time kill analysis; type: functional, organism-based
Staphylococcus aureus [20] = test: Antimicrobial activity against methicillin-sensitive Staphylococcus aureus ATCC 29213 planktonic cells by broth microdilution method; type: functional; how it was run: as §3
Staphylococcus aureus [21] = test: Bactericidal activity against stationary-phase vancomycin-resistant Staphylococcus aureus isolate VRS5 grown on nutrient-depleted CAMHB medium assessed as log reduction in bacterial count at 4 ug/ml after 24 hrs by time kill analysis
Staphylococcus aureus [22] = test: Antimicrobial activity against methicillin-sensitive Staphylococcus aureus ATCC 29213 assessed as inhibition of biofilm formation after 24 hrs by serial dilution method; type: functional; how it was run: as §4
Staphylococcus aureus [23] = test: Bactericidal activity against stationary-phase methicillin-resistant Staphylococcus aureus ATCC 33591 grown on nutrient-depleted CAMHB medium assessed as reduction in bacterial count at 0.5 ug/ml after 24 hrs by time kill analysis; type: functional; how it was run: as §1
Staphylococcus aureus [24] = test: Inhibition of cell division in stationary-phase methicillin-resistant Staphylococcus aureus ATCC 43300 assessed as absence of appearance of septal midline at 1 ug/ml by transmission electron microscopy; type: functional, organism-based
How it was run: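 Stationary-phase MRSA ATCC 43300 (5 × 10^7 CFU/ml) exposed for 3 h in nutrient-depleted CAMHB. Cells were fixed in 2.5% glutaraldehyde, post-fixed in 2% osmium tetroxide and en bloc stained with uranyl acetate. Samples were ethanol-dehydrated, embedded in LR White, thin-sectioned, and stained with uranyl acetate/lead citrate. Septa were viewed by TEM at 100 kV.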

Staphylococcus aureus [25] = test: Bactericidal activity against stationary-phase methicillin-sensitive Staphylococcus aureus ATCC 29213 grown on nutrient-depleted CAMHB medium assessed as log reduction in bacterial count at 0.5 ug/ml after 24 hrs by time kill analysis; type: functional
Staphylococcus aureus [26] = test: Bactericidal activity against exponential-phase methicillin-sensitive Staphylococcus aureus ATCC 29213 grown on nutrient-depleted CAMHB medium at 16 ug/ml after 24 hrs by time kill analysis; type: functional, organism-based

SMILES: CN[C@H](CC(C)C)C(=O)N[C@H]1C(=O)N[C@@H](CC(N)=O)C(=O)N[C@H]2C(=O)N[C@H]3C(=O)N[C@H](C(=O)N[C@H](C(=O)O)c4cc(O)cc(O)c4-c4cc3ccc4O)[C@H](O[C@H]3C[C@](C)(N)[C@@H](O)[C@H](C)O3)c3ccc(c(Cl)c3)Oc3cc2cc(c3O[C@@H]2O[C@H](CO)[C@@H](O)[C@H](O)[C@H]2O[C@H]2C[C@](C)(NCc3ccc(-c4ccc(Cl)cc4)cc3)[C@@H](O)[C@H](C)O2)Oc2ccc(cc2Cl)[C@H]1O [ORITAVANCIN]
- Activity (Staphylococcus aureus [1]): Dose-dependent effect
- Activity (Staphylococcus aureus [2]): Dose-dependent effect
- FC (Staphylococcus aureus [3]): 2.9
- MIC (Staphylococcus aureus [4]): 4 µg/mL (≈ 2.23 µM)
- Activity (Staphylococcus aureus [5]): Dose-dependent effect
- MBEC (Staphylococcus aureus [6]): 4 µg/mL
- MBEC (Staphylococcus aureus [7]): 8 µg/mL
- Activity (Staphylococcus aureus [8]): Dose-dependent effect
- FC (Staphylococcus aureus [9]): 1.5
- MIC (Staphylococcus aureus [10]): 2 µg/mL (≈ 1.12 µM)
- Activity (Staphylococcus aureus [11]): Dose-dependent effect
- fCmin (Homo sapiens): 0.5 µg/mL
- FC (Staphylococcus aureus [12]): 3.2
- FC (Staphylococcus aureus [13]): >=3
- MBEC (Staphylococcus aureus [14]): 0.5 µg/mL
- Activity (Staphylococcus aureus [15]): Active
- MIC (Staphylococcus aureus [16]): 0.5 µg/mL (≈ 0.279 µM)
- Activity (Staphylococcus aureus [17]): Dose-dependent effect
- FC (Staphylococcus aureus [18]): 0.9
- Activity (Staphylococcus aureus [19]): Active
- MIC (Staphylococcus aureus [20]): 2 µg/mL (≈ 1.12 µM)
- FC (Staphylococcus aureus [21]): 2.2
- MBEC (Staphylococcus aureus [22]): 2 µg/mL
- fold change (FC) (Staphylococcus aureus [23]): 0.4
- inhibition (Staphylococcus aureus [24]): Active
- FC (Staphylococcus aureus [25]): 2.9
- Activity (Staphylococcus aureus [26]): Active
